Entries after “also recorded” stand apart in the source; their conditions may differ. No end group written: not given here.
Key:
[1] = molecular target: HSF2BP bound to BRME1-M (complex formed beforehand) (human) (UniProt O75031); assay: ITC
[2] = tested on: interstrand crosslink repair (pICL) in Xenopus egg extract; assay: Cisplatin interstrand crosslink repair in Xenopus egg extract; assay type: biochemical; settings: HSF2BP 0.45 μM, peptide 1.35 μM
HSF2BP [3] = molecular target: T1, HSF2BP (Homo sapiens, UniProt O75031); assay: ITC, BRME1 peptides versus full-length HSF2BP; assay type: binding
T1 sequence (O75031 1-334): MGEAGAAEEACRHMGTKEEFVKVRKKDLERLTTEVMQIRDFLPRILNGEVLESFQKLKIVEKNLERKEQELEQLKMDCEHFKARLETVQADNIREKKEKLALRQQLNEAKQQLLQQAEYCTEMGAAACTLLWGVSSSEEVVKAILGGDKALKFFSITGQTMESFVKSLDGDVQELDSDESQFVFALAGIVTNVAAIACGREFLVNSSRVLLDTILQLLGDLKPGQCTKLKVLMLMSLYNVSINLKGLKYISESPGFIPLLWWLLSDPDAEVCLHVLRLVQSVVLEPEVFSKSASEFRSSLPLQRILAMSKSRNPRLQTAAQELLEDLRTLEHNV
Summary of the method: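 Full-length HSF2BP was His-tagged and bacterially expressed (IPTG, 20°C overnight), TEV-cleaved and SEC-purified. Synthetic BRME1 peptides: N, residues 578–601; M, 602–641; C, 649–668. In 25 mM tris pH 7.5, 250 mM NaCl, 5 mM β-mercaptoethanol at 293 and 303 K, 8–13 μM HSF2BP in the cell was titrated with 80–130 μM peptide. Injections of 10 μl every 210 s; first 2-μl injection discarded. Run in duplicate, fitted for stoichiometry, constants and thermodynamics.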

[4] = tested on: HR intermediates (X-arc) of pICL in Xenopus egg extract; assay type: biochemical; settings: HSF2BP 0.45 μM, peptide 1.35 μM
[5] = tested on: complex formed by HSF2BP and BRCA2-HBD; assay: Negative-staining EM of ring-shaped HSF2BP-BRCA2-HBD complex; assay type: binding, human; settings: 2:1 mix of HSF2BP and BRCA2-HBD
HSF2BP helix α1 = molecular target: T2, HSF2BP helix α1 (Homo sapiens, UniProt O75031); assay: ITC, BRME1-M versus HSF2BP helix α1 peptide; assay type: binding
T2 sequence (O75031 19-50 limits assumed): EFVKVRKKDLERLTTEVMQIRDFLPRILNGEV

HSF2BP [6] = molecular target: T1, HSF2BP; assay: Scanning force microscopy; assay type: physicochemical
Summary of the method: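 HSF2BP was diluted 10,000-fold to 12 nM in 25 mM tris-HCl pH 7.5, 250 mM NaCl, 5 mM β-mercaptoethanol. It was deposited for 30 s on freshly cleaved mica, rinsed with water, dried under filtered air, and imaged in air by SFM. Particle volume distributions were obtained by kernel density analysis.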

HSF2BP [7] = molecular target: T1, HSF2BP; assay: Mass photometry; assay type: physicochemical; settings: 25-100 nM
endogenous Xenopus BRCA2 = assay: BRCA2 degradation during interstrand crosslink repair in Xenopus egg extract; assay type: biochemical; settings: HSF2BP 0.45 μM, peptide 1.35 μM; 5 to 120 min
HSF2BP + BRCA2-HBD = molecular target: T3, HSF2BP + BRCA2-HBD (Homo sapiens, UniProt O75031+P51587); assay: ITC, BRME1-M versus HSF2BP bound to BRCA2-HBD; assay type: binding; settings: 293 K
T3 sequence (O75031 1-334): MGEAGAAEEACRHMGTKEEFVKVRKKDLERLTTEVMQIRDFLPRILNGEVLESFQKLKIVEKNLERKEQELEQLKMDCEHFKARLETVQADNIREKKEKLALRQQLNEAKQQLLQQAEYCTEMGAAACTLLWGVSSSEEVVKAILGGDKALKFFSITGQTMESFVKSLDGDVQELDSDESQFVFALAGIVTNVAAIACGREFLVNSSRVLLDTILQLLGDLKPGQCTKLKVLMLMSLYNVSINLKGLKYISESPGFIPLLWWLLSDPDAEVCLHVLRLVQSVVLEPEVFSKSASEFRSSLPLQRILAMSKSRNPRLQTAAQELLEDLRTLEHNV
T3 sequence (P51587 2291-2342 C2332T partner limits assumed): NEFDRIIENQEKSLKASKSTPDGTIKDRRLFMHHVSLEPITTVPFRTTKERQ

crystal structure = molecular target: the molecule itself; assay: crystal structure
HeLa cells = assay type: cell-based, human; settings: HeLa stably producing the protein; MMC, cisplatin, talazoparib
Summary of the method: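 HeLa cells in DMEM with 10% fetal calf serum were stably co-transfected (PiggyBac) with GFP-HSF2BP and/or Flag-BRME1 variants, then selected with puromycin (1.5 μg/ml) and G418 (800 μg/ml) for 8 days; mixed populations were used. Seeded 100–1000 cells/well in technical duplicates, drugs added next day: MMC 2 h, cisplatin or talazoparib overnight. Coomassie-stained colonies counted on day 10.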

SEC-MALS = molecular target: the molecule itself; assay: SEC-MALS
HSF2BP + BRME1-M = molecular target: T4, HSF2BP + BRME1-M (Homo sapiens, UniProt O75031+Q0VDD7); assay: ITC, BRCA2 fragments versus HSF2BP bound to BRME1-M; assay type: binding; settings: 293 K
T4 sequence (O75031 1-334): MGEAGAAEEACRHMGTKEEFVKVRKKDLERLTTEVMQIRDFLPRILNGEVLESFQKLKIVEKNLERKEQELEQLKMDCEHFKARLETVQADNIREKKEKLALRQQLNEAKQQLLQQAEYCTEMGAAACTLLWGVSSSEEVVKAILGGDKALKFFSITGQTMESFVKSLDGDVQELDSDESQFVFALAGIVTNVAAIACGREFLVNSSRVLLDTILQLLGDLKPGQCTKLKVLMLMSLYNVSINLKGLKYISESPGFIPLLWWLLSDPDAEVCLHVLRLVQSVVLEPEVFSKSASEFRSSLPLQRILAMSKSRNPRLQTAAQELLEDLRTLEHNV
T4 sequence (Q0VDD7 602-641 partner limits assumed): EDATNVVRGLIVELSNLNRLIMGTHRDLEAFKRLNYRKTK

[8] = SFM on mica, in air, HSF2BP at 12 nM

Molecule: BRCA2 fragment 2213–2342 (from UniProt P51587 2213-2342) (domain or fragment)
- dH [1]: -10.9 kcal/mol

Molecule: BRME1-C: synthetic peptide, human BRME1 residues 649 to 668 (PYPSKGPGNIPRGDPPWREL)
- effect on interstrand crosslink repair, in words [2]: no such effect
- binding to HSF2BP, in words (HSF2BP [3]; 30°C): does not bind HSF2BP
- effect on HR repair intermediates, in words [4]: no such effect

Molecule: EDATNVVRGLVIELSNLNRLIMGTHRDLEAFKRLNYRKTK [BRME1-M]
- effect on interstrand crosslink repair, in words [2]: reverted the inhibitory effect of HSF2BP on the interstrand crosslink repair reaction
- effect on ring-shaped complexes, in words [5]: near-complete disappearance of the large ring-shape complexes
- ΔH (HSF2BP helix α1; 293 K): -1.2 kcal/mol
- ─TΔS (HSF2BP helix α1; 293 K): -9.00 kcal/mol
- ΔH (HSF2BP helix α1; 303 K): -7.6 kcal/mol
- ─TΔS (HSF2BP helix α1; 303 K): -2.90 kcal/mol
- effect on HSF2BP-BRCA2-HBD oligomers, in words (HSF2BP [6]; SFM, HSF2BP:BRME1-M = 1:1): complete disappearance of the 24-nucleotide oligomer population
- effect on / state of HSF2BP oligomers, in words (HSF2BP [7]): the HSF2BP tetramer is dissociated into dimers; also recorded: disassembles the 24-nucleotide oligomer complexes, yielding to a mix between octamers, tetramers, and dimers; also recorded: caused disassembly of the ring-shaped complex and enrichment in double-octamers, octamers, and tetramers
- effect on HSF2BP-induced BRCA2 degradation, in words (endogenous Xenopus BRCA2): completely abolished
- ΔG (HSF2BP [3]; 293 K): -10.6 kcal/mol
- ΔH (HSF2BP [3]; 293 K): -5.7 kcal/mol
- ─TΔS (HSF2BP [3]; 293 K): -4.90 kcal/mol
- ΔG (HSF2BP [3]; 303 K): -10.7 kcal/mol
- ΔH (HSF2BP [3]; 303 K): -8.2 kcal/mol
- ─TΔS (HSF2BP [3]; 303 K): -2.50 kcal/mol
- ΔG (HSF2BP + BRCA2-HBD; first of two lines): -10 kcal/mol
- ΔH (HSF2BP + BRCA2-HBD; first of two lines): -4.4 kcal/mol
- ─TΔS (HSF2BP + BRCA2-HBD; first of two lines): -5.60 kcal/mol
- ΔH (HSF2BP + BRCA2-HBD; second of two lines): -5.8 kcal/mol
- ─TΔS (HSF2BP + BRCA2-HBD; second of two lines): -4.40 kcal/mol
- effect on HR repair intermediates, in words [4]: specifically suppressed the reduction in the formation of HR repair intermediates

Molecule: EFVKVRKKDLERLTTEVMQIRDFLPRILNGEV (peptide, UniProt O75031 19-50, looked up) [HSF2BP helix α1 peptide (residues 19 to 50)]
- stoichiometry N (crystal structure): 4

B1: BRME1: Flag-BRME1 stably produced in HeLa cells (protein, UniProt Q0VDD7 1-668, looked up)
Break repair meiotic …: MTKRKKLRTSGEGLCPPKPLKNPRLGDFYGDPQSSMLGCLHHPEEPEGKLGPVPSTQQHGEEPGKAVSSSPDEETGSPCRLLRQPEKEPAPLPPSQNSFGRFVPQFAKSRKTVTRKEEMKDEDRGSGAFSLETIAESSAQSPGCQLLVETLGVPLQEATELGDPTQADSARPEQSSQSPVQAVPGSGDSQPDDPPDRGTGLSASQRASQDHLSEQGADDSKPETDRVPGDGGQKEHLPSIDSEGEKPDRGAPQEGGAQRTAGAGLPGGPQEEGDGVPCTPASAPTSGPAPGLGPASWCLEPGSVAQGSPDPQQTPSRMGREGEGTHSSLGCSSLGMVVIADLSTDPTELEERALEVAGPDGQASAISPASPRRKAADGGHRRALPGCTSLTGETTGESGEAGQDGKPPGDVLVGPTASLALAPGSGESMMGAGDSGHASPDTGPCVNQKQEPGPAQEEAELGGQNLERDLEGFRVSPQASVVLEHREIADDPLQEPGAQQGIPDTTSELAGQRDHLPHSADQGTWADSLAVELDFLLDSQIQDALDASDFEAPPEQLFPSGNKPGPCWPGPSSHANGDPVAVAKAQPRTFVGIQASEASRMEDATNVVRGLIVELSNLNRLIMGTHRDLEAFKRLNYRKTKLGGKAPLPYPSKGPGNIPRGDPPWREL
modifications: Flag tag
- effect on cell resistance to DNA damage, in words (HeLa cells): cancels the disruptive effect of HSF2BP on cancer cell resistance to DNA damage; also recorded: no effect on the cell sensitivity to DNA damage; also recorded: completely abolished the sensitization induced by HSF2BP

B2: HSF2BP H80A-R84A (natural protein, human, UniProt O75031 1-334, looked up)
chain: MGEAGAAEEACRHMGTKEEFVKVRKKDLERLTTEVMQIRDFLPRILNGEVLESFQKLKIVEKNLERKEQELEQLKMDCEAFKAALETVQADNIREKKEKLALRQQLNEAKQQLLQQAEYCTEMGAAACTLLWGVSSSEEVVKAILGGDKALKFFSITGQTMESFVKSLDGDVQELDSDESQFVFALAGIVTNVAAIACGREFLVNSSRVLLDTILQLLGDLKPGQCTKLKVLMLMSLYNVSINLKGLKYISESPGFIPLLWWLLSDPDAEVCLHVLRLVQSVVLEPEVFSKSASEFRSSLPLQRILAMSKSRNPRLQTAAQELLEDLRTLEHNV
- stoichiometry N (SEC-MALS): 8
- effect on cell resistance to DNA damage, in words (HeLa cells): compromised cell survival as HSF2BP wild type

B3: C78A-C120S-C128A (protein, UniProt O75031 1-334, looked up, variant C78A C120S C128A)
Heat shock factor 2-binding …: MGEAGAAEEACRHMGTKEEFVKVRKKDLERLTTEVMQIRDFLPRILNGEVLESFQKLKIVEKNLERKEQELEQLKMDAEHFKARLETVQADNIREKKEKLALRQQLNEAKQQLLQQAEYSTEMGAAAATLLWGVSSSEEVVKAILGGDKALKFFSITGQTMESFVKSLDGDVQELDSDESQFVFALAGIVTNVAAIACGREFLVNSSRVLLDTILQLLGDLKPGQCTKLKVLMLMSLYNVSINLKGLKYISESPGFIPLLWWLLSDPDAEVCLHVLRLVQSVVLEPEVFSKSASEFRSSLPLQRILAMSKSRNPRLQTAAQELLEDLRTLEHNV
- effect on cell resistance to DNA damage, in words (HeLa cells): sensitized HeLa cells less than the wild-type protein

B4: BRCA2_2213–2342: BRCA2 fragment 2213–2342 (protein, UniProt P51587 2213-2342, looked up, fragment)
chain: STYSKDSENYFETEAVEIAKAFMEDDELTDSKLPSHATHSLFTCPENEEMVLSNSRIGKRRGEPLILVGEPSIKRNLLNEFDRIIENQEKSLKASKSTPDGTIKDRRLFMHHVSLEPITCVPFRTTKERQ
- ΔH (HSF2BP + BRME1-M): -10.9 kcal/mol
- ─TΔS (HSF2BP + BRME1-M): -1.70 kcal/mol
- Kd (HSF2BP + BRME1-M; pH 7.5, 10 μM complex in cell, 55 to 60 μM BRCA2 fragment in syringe): 7.8 nM

B5: armadillo domain: HSF2BP armadillo domain alone (E122-V334) (protein)
chain: EMGAAACTLLWGVSSSEEVVKAILGGDKALKFFSITGQTMESFVKSLDGDVQELDSDESQFVFALAGIVTNVAAIACGREFLVNSSRVLLDTILQLLGDLKPGQCTKLKVLMLMSLYNVSINLKGLKYISESPGFIPLLWWLLSDPDAEVCLHVLRLVQSVVLEPEVFSKSASEFRSSLPLQRILAMSKSRNPRLQTAAQELLEDLRTLEHNV
- particle volume, larger peak (HSF2BP [6]; [8]): ~90 nm^3
- particle volume, smaller peak (HSF2BP [6]; [8]): ~35 nm^3

Source: article PMC10610910 (Science Advances, 2023)
